Assay results published in ChEMBL document CHEMBL4033782, “Structural Modification of Natural Product Tanshinone I Leading to Discovery of Novel Nitrogen-Enriched Derivatives with Enhanced Anticancer Profile and Improved Drug-like Properties” (J Med Chem, 2018).
≈ marks a conversion by molar mass, not a printed value.

Experiments:
[1] = test system: HCT-116; assay: Induction of apoptosis in human HCT116 cells assessed as early apoptotic cells at 1 uM after 48 hrs by Annexin V-FITC/propidium iodide staining-based FACS analysis (reference value: 2.35%); format: functional
[2] = Aqueous solubility of the compound in pH 7.5 Tris buffer after 24 hrs by HPLC method; format: physicochemical
[3] = Half life in human liver microsomes at 0.1 uM up to 60 mins by LC-MS/MS analysis; format: ADME, microsome
In short: (§1)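 Compound at 0.1 μM final (0.01% DMSO, 0.005% BSA) incubated at 37 °C with human, rat or mouse liver microsomes (0.33 mg/mL protein) in 0.1 M Tris/HCl pH 7.4, with 5 mM MgCl2 and 1 mM NADPH. Samples taken at 0, 7, 17, 30 and 60 min, quenched by methanol precipitation, centrifuged, and parent measured by LC-MS/MS. T1/2 and Clint derived.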

[4] = test system: HCT-116; assay: Induction of apoptosis in human HCT116 cells assessed as early apoptotic cells at 0.5 uM after 48 hrs by Annexin V-FITC/propidium iodide staining-based FACS analysis (reference value: 2.35%); format: functional
[5] = Oral bioavailability in Sprague-Dawley rat at 3.0 mg/kg; format: ADME, organism-based; conditions: in vivo
In short: (§2)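 Male SD rats dosed orally at 3.0 mg/kg in DMSO/Tween 80/normal saline; plasma profile gives T1/2, Cmax, Tmax, AUC, MRT; F from comparison with 1.0 mg/kg i.v. dosing.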

[6] = test system: HCT-116; assay: Induction of apoptosis in human HCT116 cells assessed as early apoptotic cells at 2 uM after 48 hrs by Annexin V-FITC/propidium iodide staining-based FACS analysis (reference value: 2.35%); format: functional
[7] = test system: Liver; assay: Intrinsic clearance in mouse liver microsomes assessed per mg protein up to 60 mins by LC-MS/MS analysis; format: ADME, microsome; conditions: 1 h; in short: as §1
[8] = test system: KB; assay: Antiproliferative activity against human KB cells after 72 hrs by sulforhodamine B assay; format: functional, cell-based
In short: (§3)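 Cells grown in ATCC-specified medium with 10% heat-inactivated FBS, penicillin/streptomycin and 10 mM Hepes, at 37 °C under 5% CO2. Seeded, cultured overnight, then exposed to gradient concentrations for 72 h. Growth read by SRB staining; inhibition % = [1−(A450 treated/A450 control)]×100. IC50 obtained by the Logit method from independent experiments.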

[9] = AUC in Sprague-Dawley rat at 3.0 mg/kg, po; format: ADME, organism-based; conditions: in vivo
In short: (§4)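 Male SD rats dosed i.v. at 1.0 mg/kg or orally at 3.0 mg/kg. Vehicle is DMSO, Tween 80 and normal saline. Plasma concentration–time data give CL, Vss, T1/2, Cmax, Tmax, MRT, AUC and oral bioavailability F.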

[10] = test system: NCI-H460; assay: Antiproliferative activity against human H460 cells after 72 hrs by sulforhodamine B assay; format: functional, cell-based; conditions: NCI-H460, 72 h; in short: as §3
[11] = MRT (infinity) in Sprague-Dawley rat at 1.0 mg/kg, iv; format: ADME, organism-based; conditions: in vivo
In short: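 Male SD rats given 1.0 mg/kg i.v. in DMSO/Tween 80/normal saline vehicle; plasma concentration–time profile used for clearance, Vss, MRT.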

[12] = test system: A549; assay: Antiproliferative activity against human A549 cells after 72 hrs by sulforhodamine B assay; format: functional, cell-based; conditions: A549, 72 h; in short: as §3
[13] = test system: HCT-116; assay: Induction of apoptosis in human HCT116 cells pretreated with Z-VAD-FMK pan-caspase inhibitor for 1 hr assessed as late apoptotic cells at 1 uM after 48 hrs by Annexin V-FITC/propidium iodide staining-based FACS analysis (reference value: 3.15%); format: functional; design: scale not given: the % may be the effect or the level left
[14] = Tmax in Sprague-Dawley rat at 3.0 mg/kg, po; format: ADME, organism-based; conditions: in vivo; in short: as §2
[15] = test system: HCT-116; assay: Induction of apoptosis in human HCT116 cells pretreated with Z-VAD-FMK pan-caspase inhibitor for 1 hr assessed as late apoptotic cells at 2 uM after 48 hrs by Annexin V-FITC/propidium iodide staining-based FACS analysis (reference value: 3.15%); format: functional; design: scale not given: the % may be the effect or the level left
[16] = test system: BT-474; assay: Antiproliferative activity against human BT474 cells after 72 hrs by sulforhodamine B assay; format: functional, cell-based; conditions: BT-474, 72 h; in short: as §3
[17] = test system: HCT-116; assay: Induction of apoptosis in human HCT116 cells assessed as late apoptotic cells at 0.5 uM after 48 hrs by Annexin V-FITC/propidium iodide staining-based FACS analysis (reference value: 5.74%); format: functional
[18] = test system: HCT-116; assay: Induction of apoptosis in human HCT116 cells pretreated with Z-VAD-FMK pan-caspase inhibitor for 1 hr assessed as early apoptotic cells at 2 uM after 48 hrs by Annexin V-FITC/propidium iodide staining-based FACS analysis (reference value: 1.34%); format: functional; design: scale not given: the % may be the effect or the level left
[19] = test system: HCT-116; assay: Antiproliferative activity against human HCT116 cells after 72 hrs by sulforhodamine B assay; format: functional, cell-based; conditions: HCT-116, 72 h; in short: as §3
[20] = test system: DU-145; assay: Antiproliferative activity against human DU145 cells after 72 hrs by sulforhodamine B assay; format: functional, cell-based; conditions: DU-145, 72 h; in short: as §3
[21] = test system: HUVEC; assay: Antiproliferative activity against human HUVEC cells after 72 hrs by sulforhodamine B assay; format: cell-based; in short: as §3
[22] = test system: BEL-7404 tumor cell line; assay: Antiproliferative activity against human Bel7404 cells after 72 hrs by sulforhodamine B assay; format: functional, cell-based; conditions: BEL-7404, 72 h; in short: as §3
[23] = Half life in Sprague-Dawley rat at 3.0 mg/kg, po; format: ADME, organism-based; conditions: in vivo; in short: as §4
[24] = Half life in mouse liver microsomes at 0.1 uM up to 60 mins by LC-MS/MS analysis; format: ADME, microsome; conditions: liver microsomes; in short: as §1
[25] = Cmax in Sprague-Dawley rat at 3.0 mg/kg, po; format: ADME, organism-based; design: dose 3 mg/kg, route oral; conditions: in vivo; in short: as §4
[26] = test system: HCT-116; assay: Induction of apoptosis in human HCT116 cells assessed as late apoptotic cells at 1 uM after 48 hrs by Annexin V-FITC/propidium iodide staining-based FACS analysis (reference value: 5.74%); format: functional
[27] = Antiproliferative activity against human KB/VCR cells after 72 hrs by sulforhodamine B assay; format: functional, cell-based; in short: as §3
[28] = test system: HCT-116; assay: Induction of apoptosis in human HCT116 cells pretreated with Z-VAD-FMK pan-caspase inhibitor for 1 hr assessed as late apoptotic cells at 0.5 uM after 48 hrs by Annexin V-FITC/propidium iodide staining-based FACS analysis (reference value: 3.15%); format: functional; design: scale not given: the % may be the effect or the level left
[29] = Clearance in Sprague-Dawley rat at 1.0 mg/kg, iv; format: ADME, organism-based; conditions: in vivo; in short: as §4
[30] = Half life in rat liver microsomes at 0.1 uM up to 60 mins by LC-MS/MS analysis; format: ADME, microsome; in short: as §1
[31] = test system: Liver; assay: Intrinsic clearance in rat liver microsomes assessed per mg protein up to 60 mins by LC-MS/MS analysis; format: ADME, microsome; conditions: 1 h
In short: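 Liver microsomes (0.33 mg/mL protein) in 0.1 M Tris/HCl pH 7.4 with 5 mM MgCl2, 1 mM NADPH, compound at 0.1 μM final (0.01% DMSO, 0.005% BSA), 37 °C; samples at 0, 7, 17, 30, 60 min quenched in methanol, centrifuged, LC-MS/MS; T1/2 and Clint per g protein derived.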

[32] = Antiproliferative activity against human HepG cells after 72 hrs by sulforhodamine B assay; format: functional, cell-based; in short: as §3
[33] = test system: HCT-116; assay: Induction of apoptosis in human HCT116 cells pretreated with Z-VAD-FMK pan-caspase inhibitor for 1 hr assessed as early apoptotic cells at 0.5 uM after 48 hrs by Annexin V-FITC/propidium iodide staining-based FACS analysis (reference value: 1.34%); format: functional; design: scale not given: the % may be the effect or the level left

## CCN(CC)CCCn1c2c(c3ccccc3c1=O)C(=O)C(=O)c1cc(C)oc1-2
[1]
  Activity: 8.61%
[2]
  solubility at 24 h: 15.7 mg/mL (≈ 40.1 mM)
[3]
  half-life at 0.1 µM: 1.49 h
[4]
  Activity: 2.39%
[5]
  bioavailability: 21%
[6]
  Activity: 23.98%
[7]
  intrinsic clearance: 38.5 mL/min/g
[8]
  IC50: 120 nM
[9]
  AUC: 81.4 ng·h/mL
[10]
  IC50: 170 nM
[11]
  MRT inf: 0.835 h
[12]
  IC50: 190 nM
[13]
  Activity: 6.47%
[14]
  Tmax: 0.25 h
[15]
  Activity: 22.49%
[16]
  IC50: 770 nM
[17]
  Activity: 4.19%
[18]
  Activity: 11.88%
[19]
  IC50: 140 nM
[20]
  IC50: 220 nM
[21]
  IC50: 2520 nM
[22]
  IC50: 360 nM
[23]
  half-life: 2.58 h
[24]
  half-life at 0.1 µM: 0.909 h
[25]
  Cmax: 33.7 ng/mL
[26]
  Activity: 9.09%
[27]
  IC50: 330 nM
[28]
  Activity: 4.09%
[29]
  clearance: 176 mL/min/kg
[30]
  half-life at 0.1 µM: 1.26 h
[31]
  intrinsic clearance: 27.7 mL/min/g
[32]
  IC50: 1310 nM
[33]
  Activity: 1.53%
